Test results as given in ChEMBL document CHEMBL3124809, “Back pocket flexibility provides group II p21-activated kinase (PAK) selectivity for type I 1/2 kinase inhibitors” (J Med Chem, 2014).
Converted amounts (≈) assume the structure as drawn. The source made the active and inactive calls. The calls are words filed in the database; no cut-off is given here.

Columns and labels:
[1] = target: Serine/threonine-protein kinase PAK 1 (Homo sapiens, UniProt Q13153); assay: Binding affinity to N-terminal GST-His-tagged recombinant human PAK1 kinase domain expressed in Escherichia coli BL21 using KKRNRRLSVA as sustrate preincubated for 10 mins followed by ATP addition measured after 60 mins by FRET-based Z'Lyte assay
[2] = target: T1, Serine/threonine-protein kinase PAK 4 (Homo sapiens, UniProt O96013); assay: Binding affinity to N-terminal GST-tagged recombinant human PAK4 kinase domain expressed in Escherichia coli using KKRNRRLSVA as substrate preincubated for 10 mins followed by ATP addition measured after 60 mins by FRET-based Z'Lyte assay
Target sequence in this assay (O96013 whole entry, the tested form may be a part): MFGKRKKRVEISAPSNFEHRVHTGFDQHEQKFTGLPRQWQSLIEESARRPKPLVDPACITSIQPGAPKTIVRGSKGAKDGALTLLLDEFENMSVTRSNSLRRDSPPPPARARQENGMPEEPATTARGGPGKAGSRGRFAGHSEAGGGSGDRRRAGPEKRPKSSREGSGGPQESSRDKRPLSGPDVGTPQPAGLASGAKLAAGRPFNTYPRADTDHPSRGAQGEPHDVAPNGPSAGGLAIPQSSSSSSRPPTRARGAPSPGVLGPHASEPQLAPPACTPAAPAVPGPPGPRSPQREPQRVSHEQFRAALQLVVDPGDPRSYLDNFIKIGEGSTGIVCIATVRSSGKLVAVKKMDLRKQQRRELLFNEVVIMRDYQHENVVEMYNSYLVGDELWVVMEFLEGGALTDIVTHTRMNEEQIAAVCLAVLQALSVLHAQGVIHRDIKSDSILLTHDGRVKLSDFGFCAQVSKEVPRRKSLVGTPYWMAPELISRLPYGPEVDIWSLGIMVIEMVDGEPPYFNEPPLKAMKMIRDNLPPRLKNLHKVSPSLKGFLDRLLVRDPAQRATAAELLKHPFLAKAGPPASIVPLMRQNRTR

[3] = target: Mitogen-activated protein kinase kinase kinase 14 (Homo sapiens) (UniProt Q99558); assay: Inhibition of NIK (unknown origin) at 1 uM
[4] = target: T1, Serine/threonine-protein kinase PAK 4; assay: Inhibition of PAK4 (unknown origin) at 1 uM
Target sequence in this assay (O96013 whole entry, looked up, the tested form may be a part): as the sequence (O96013 whole entry, the tested form may be a part) above

[5] = target: Misshapen-like kinase 1 (Homo sapiens) (UniProt Q8N4C8); assay: Inhibition of MINK1 (unknown origin) at 1 uM
[6] = target: Mitogen-activated protein kinase kinase kinase kinase 4 (Homo sapiens) (UniProt O95819); assay: Inhibition of MAP4K4 (unknown origin) at 1 uM
[7] = target: T2, Tyrosine-protein kinase JAK3 (Homo sapiens) (UniProt P52333); assay: Inhibition of JAK3 (unknown origin) at 1 uM
T2 sequence (whole entry): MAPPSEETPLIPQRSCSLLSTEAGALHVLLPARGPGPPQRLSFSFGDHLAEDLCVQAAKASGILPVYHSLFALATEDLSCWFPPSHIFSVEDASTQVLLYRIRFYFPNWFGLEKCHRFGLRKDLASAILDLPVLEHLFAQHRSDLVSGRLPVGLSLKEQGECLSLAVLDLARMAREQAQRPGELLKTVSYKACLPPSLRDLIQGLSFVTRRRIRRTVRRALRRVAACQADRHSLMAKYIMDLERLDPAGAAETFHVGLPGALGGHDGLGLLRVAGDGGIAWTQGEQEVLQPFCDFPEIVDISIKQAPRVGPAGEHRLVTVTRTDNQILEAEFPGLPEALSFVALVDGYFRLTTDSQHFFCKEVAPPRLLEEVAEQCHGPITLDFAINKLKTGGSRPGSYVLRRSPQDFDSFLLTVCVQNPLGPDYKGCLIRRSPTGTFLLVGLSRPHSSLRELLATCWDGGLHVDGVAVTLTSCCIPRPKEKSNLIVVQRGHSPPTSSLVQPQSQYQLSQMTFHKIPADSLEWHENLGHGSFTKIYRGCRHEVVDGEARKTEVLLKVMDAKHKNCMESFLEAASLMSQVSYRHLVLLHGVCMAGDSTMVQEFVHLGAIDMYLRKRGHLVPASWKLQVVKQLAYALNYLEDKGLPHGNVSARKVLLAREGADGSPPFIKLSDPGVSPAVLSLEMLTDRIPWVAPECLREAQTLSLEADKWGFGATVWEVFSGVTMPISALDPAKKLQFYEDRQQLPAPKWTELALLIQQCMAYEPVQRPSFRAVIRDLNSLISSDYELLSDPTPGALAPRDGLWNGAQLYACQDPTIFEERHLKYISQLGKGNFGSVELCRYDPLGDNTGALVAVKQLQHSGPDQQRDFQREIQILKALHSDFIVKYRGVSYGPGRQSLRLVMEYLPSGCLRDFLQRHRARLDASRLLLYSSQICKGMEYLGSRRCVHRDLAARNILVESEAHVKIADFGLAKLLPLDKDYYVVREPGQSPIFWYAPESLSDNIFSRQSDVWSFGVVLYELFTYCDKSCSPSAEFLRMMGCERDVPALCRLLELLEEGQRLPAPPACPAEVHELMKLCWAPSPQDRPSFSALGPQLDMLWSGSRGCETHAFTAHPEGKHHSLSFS

[8] = target: Mitogen-activated protein kinase kinase kinase kinase 5 (Homo sapiens) (UniProt Q9Y4K4); assay: Inhibition of KHS1 (unknown origin) at 1 uM
[9] = Cytotoxicity against human MDA-MB-436 cells assessed as reduction in cell viability after 24 to 48 hrs by Celltiter-glo luminescence assay; type: functional, cell-based
Procedure, shortened: (§1)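 Cells sparsely plated in 96-well plates and allowed to adhere, then given DMSO or compound (0.1, 1, 10, 50 μM) for 24 and 48 h. Metabolically active cells quantified by CellTiter-Glo luminescence. MDA-MB-436 grown in DMEM/10% FBS; MCF10A PIK3CA (one endogenous H1047R allele) in DMEM/F12 with 5% horse serum, insulin, hydrocortisone.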

[10] = Plasma protein binding in human plasma; type: ADME, cell-free; conditions: read-out: PPB (converted)
[11] = Kinetic solubility of the compound; type: physicochemical; conditions: read-out: Kinetic_solubility
[12] = Thermodynamic solubility of the compound; type: physicochemical; conditions: read-out: Therm_solubility
[13] = target: T1, Serine/threonine-protein kinase PAK 4; assay: Inhibition of PAK4 (unknown origin)
Target sequence in this assay (O96013 whole entry, the tested form may be a part): as the sequence (O96013 whole entry, the tested form may be a part) above

[14] = target: T3, Serine/threonine-protein kinase PAK 5 (Homo sapiens, UniProt Q9P286); assay: Inhibition of PAK5 (unknown origin)
[15] = target: T4, Serine/threonine-protein kinase PAK 6 (Homo sapiens, UniProt Q9NQU5); assay: Inhibition of PAK6 (unknown origin)
[16] = target: Serine/threonine-protein kinase PAK 2 (Homo sapiens, UniProt Q13177); assay: Inhibition of PAK2 (unknown origin)
[17] = target: Serine/threonine-protein kinase PAK 3 (Homo sapiens, UniProt O75914); assay: Inhibition of PAK3 (unknown origin)
[18] = Apparent permeability across apical to basolateral side in MDCK cells; type: ADME, cell-based, Canis lupus familiaris; conditions: dog
[19] = Lipophilicity, log D of the compound at pH 7.4; type: physicochemical; conditions: buffer
Ephrin type-B receptor 1 = target: T5, Ephrin type-B receptor 1 (Homo sapiens, UniProt P54762); assay: Inhibition of EphB1 (unknown origin)
T5 sequence (P54762 whole entry): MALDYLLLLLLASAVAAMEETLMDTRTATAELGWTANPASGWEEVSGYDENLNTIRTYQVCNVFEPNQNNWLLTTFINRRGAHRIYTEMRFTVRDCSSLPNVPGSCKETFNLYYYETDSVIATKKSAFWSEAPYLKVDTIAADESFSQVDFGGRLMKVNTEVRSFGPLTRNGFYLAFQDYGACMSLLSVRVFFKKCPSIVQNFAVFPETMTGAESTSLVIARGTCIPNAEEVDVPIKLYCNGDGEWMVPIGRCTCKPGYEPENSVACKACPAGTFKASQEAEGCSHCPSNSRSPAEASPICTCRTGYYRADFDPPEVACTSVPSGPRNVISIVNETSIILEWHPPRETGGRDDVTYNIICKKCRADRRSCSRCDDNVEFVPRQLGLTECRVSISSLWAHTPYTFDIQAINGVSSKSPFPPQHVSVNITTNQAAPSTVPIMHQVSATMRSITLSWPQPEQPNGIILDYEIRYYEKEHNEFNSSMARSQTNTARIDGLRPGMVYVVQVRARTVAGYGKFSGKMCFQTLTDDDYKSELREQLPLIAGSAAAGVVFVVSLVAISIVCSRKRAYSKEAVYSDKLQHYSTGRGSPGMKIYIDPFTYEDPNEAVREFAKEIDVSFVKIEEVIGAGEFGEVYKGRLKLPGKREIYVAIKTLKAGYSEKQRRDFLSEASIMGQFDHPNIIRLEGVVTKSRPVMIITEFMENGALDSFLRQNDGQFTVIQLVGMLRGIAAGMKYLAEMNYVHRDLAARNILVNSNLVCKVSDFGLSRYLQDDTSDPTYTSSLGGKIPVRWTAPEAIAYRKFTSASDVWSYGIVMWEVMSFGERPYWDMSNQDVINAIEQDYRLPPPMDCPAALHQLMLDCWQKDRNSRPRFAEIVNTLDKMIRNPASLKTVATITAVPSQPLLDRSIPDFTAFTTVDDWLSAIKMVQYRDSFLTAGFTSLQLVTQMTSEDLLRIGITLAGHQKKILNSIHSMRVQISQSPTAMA

MCF-10A [20] = assay: Cytotoxicity against human MCF10A cells harboring PIK3CA H1047R mutant cells assessed as reduction in cell viability at 50 uM after 24 to 48 hrs by Celltiter-glo luminescence assay; type: functional, cell-based; procedure, shortened: as §1
MDA-MB-436 [21] = assay: Cytotoxicity against human MDA-MB-436 cells assessed as reduction in cell viability at 50 uM after 24 to 48 hrs by Celltiter-glo luminescence assay; type: functional, cell-based; procedure, shortened: as §1
[22] = Cytotoxicity against human MDA-MB-436 cells assessed as reduction in cell viability at 10 uM after 24 to 48 hrs by Celltiter-glo luminescence assay; type: functional; procedure, shortened: as §1
[23] = Cytotoxicity against human MCF10A cells harboring PIK3CA H1047R mutant cells assessed as reduction in cell viability at 10 uM after 24 to 48 hrs by Celltiter-glo luminescence assay; type: functional, MCF-10A; procedure, shortened: as §1
[24] = Antiinvasive activity against human MCF10A cells harboring PIK3CA H1047R mutant assessed as reduction of wound density at 10 uM after 48 hrs by matrigel assay; type: functional, MCF-10A; set-up: scale not given: the % may be the effect or the level left
MCF-10A [25] = assay: Antiinvasive activity against human MCF10A cells harboring PIK3CA H1047R mutant assessed as complete wound closure at 0.1 to 50 uM after 40 hrs by matrigel assay; type: functional, cell-based
MDA-MB-436 [26] = assay: Antiinvasive activity against human MDA-MB-436 cells assessed as reduction of wound density after 80 hrs by matrigel assay; type: functional, cell-based
[27] = Antiinvasive activity against human MDA-MB-436 cells assessed as reduction of wound density at 1 uM after 80 hrs by matrigel assay; type: functional; set-up: scale not given: the % may be the effect or the level left
MDA-MB-436 [28] = assay: Antiinvasive activity against human MDA-MB-436 cells assessed as complete wound closure at 0.1 to 50 uM after 80 hrs by matrigel assay; type: functional, cell-based
[29] = Antimigratory activity in human MCF10A cells harboring PIK3CA H1047R mutant assessed as reduced wound density at >10 uM after 20 hrs by wound healing assay; type: functional, MCF-10A; set-up: scale not given: the % may be the effect or the level left
Procedure, shortened: (§2)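 Monolayer of 40 000 cells per well, grown overnight, scratched with WoundMaker, washed twice with warm medium, then given medium with DMSO or compound (0.1, 1, 10, 50 μM). Relative wound density from phase-contrast time-lapse images, collected and quantified every 2 h on IncuCyte.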

[30] = Antimigratory activity in human MDA-MB-436 cells assessed as reduction in wound density at >10 uM after 1 to 24 hrs by wound healing assay; type: functional; set-up: scale not given: the % may be the effect or the level left; procedure, shortened: as §2
[31] = target: T4, Serine/threonine-protein kinase PAK 6; assay: Inhibition of PAK6 (unknown origin) at 0.1 uM
[32] = target: T3, Serine/threonine-protein kinase PAK 5; assay: Inhibition of PAK5 (unknown origin) at 0.1 uM
[33] = target: T1, Serine/threonine-protein kinase PAK 4; conditions: 0.1 uM
Target sequence in this assay (O96013 whole entry, looked up, the tested form may be a part): as the sequence (O96013 whole entry, the tested form may be a part) above

Sequence of Serine/threonine-protein kinase PAK 1 (Q13153 whole entry, the tested form may be a part): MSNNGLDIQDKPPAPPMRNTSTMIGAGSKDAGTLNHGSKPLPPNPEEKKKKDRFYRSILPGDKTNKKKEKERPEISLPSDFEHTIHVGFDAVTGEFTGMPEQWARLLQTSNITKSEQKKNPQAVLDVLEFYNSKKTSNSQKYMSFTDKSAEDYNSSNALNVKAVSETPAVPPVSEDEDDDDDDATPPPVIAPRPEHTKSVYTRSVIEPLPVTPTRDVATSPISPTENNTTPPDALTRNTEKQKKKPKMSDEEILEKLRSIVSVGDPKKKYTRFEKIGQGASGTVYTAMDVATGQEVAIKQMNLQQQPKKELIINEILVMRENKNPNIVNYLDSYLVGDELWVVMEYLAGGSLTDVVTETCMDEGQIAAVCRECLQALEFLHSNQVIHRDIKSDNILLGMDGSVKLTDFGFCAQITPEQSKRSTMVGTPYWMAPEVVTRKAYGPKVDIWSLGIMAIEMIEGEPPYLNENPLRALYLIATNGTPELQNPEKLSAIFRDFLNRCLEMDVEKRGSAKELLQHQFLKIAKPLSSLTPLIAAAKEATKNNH
Sequence of Mitogen-activated protein kinase kinase kinase kinase 4 (Homo sapiens) (O95819 2-1239 limits assumed): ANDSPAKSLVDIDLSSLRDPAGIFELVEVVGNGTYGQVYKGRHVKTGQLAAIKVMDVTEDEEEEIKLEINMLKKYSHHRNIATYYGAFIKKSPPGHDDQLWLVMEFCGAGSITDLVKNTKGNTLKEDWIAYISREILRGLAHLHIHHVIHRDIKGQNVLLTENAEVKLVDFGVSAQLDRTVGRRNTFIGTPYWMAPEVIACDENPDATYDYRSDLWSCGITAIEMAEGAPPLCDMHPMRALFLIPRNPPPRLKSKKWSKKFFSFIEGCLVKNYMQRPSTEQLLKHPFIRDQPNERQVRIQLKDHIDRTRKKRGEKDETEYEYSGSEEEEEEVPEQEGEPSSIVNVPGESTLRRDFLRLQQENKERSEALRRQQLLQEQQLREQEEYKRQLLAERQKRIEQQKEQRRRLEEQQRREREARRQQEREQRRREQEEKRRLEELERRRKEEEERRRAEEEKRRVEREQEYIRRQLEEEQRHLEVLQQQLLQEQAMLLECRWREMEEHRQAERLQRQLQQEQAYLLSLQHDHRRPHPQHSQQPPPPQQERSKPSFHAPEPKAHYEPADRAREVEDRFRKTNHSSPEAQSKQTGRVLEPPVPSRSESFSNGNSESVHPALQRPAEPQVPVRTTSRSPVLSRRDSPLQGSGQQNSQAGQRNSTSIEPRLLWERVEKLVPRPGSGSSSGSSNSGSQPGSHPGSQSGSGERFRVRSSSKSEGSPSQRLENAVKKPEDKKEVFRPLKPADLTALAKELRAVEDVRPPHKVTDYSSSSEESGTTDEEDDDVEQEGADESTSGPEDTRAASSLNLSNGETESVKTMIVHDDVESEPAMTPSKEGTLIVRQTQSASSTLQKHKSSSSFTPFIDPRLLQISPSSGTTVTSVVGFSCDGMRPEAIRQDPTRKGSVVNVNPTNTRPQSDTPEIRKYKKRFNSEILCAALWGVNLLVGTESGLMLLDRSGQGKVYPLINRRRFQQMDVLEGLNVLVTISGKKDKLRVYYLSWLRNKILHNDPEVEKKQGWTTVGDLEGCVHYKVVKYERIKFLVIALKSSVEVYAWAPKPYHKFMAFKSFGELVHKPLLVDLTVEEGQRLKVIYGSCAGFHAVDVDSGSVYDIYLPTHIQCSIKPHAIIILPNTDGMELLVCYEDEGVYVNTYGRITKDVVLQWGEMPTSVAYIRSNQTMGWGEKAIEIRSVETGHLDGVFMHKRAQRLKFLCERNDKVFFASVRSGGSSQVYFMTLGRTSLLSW
Sequence of Mitogen-activated protein kinase kinase kinase kinase 5 (Homo sapiens) (Q9Y4K4 whole entry, looked up): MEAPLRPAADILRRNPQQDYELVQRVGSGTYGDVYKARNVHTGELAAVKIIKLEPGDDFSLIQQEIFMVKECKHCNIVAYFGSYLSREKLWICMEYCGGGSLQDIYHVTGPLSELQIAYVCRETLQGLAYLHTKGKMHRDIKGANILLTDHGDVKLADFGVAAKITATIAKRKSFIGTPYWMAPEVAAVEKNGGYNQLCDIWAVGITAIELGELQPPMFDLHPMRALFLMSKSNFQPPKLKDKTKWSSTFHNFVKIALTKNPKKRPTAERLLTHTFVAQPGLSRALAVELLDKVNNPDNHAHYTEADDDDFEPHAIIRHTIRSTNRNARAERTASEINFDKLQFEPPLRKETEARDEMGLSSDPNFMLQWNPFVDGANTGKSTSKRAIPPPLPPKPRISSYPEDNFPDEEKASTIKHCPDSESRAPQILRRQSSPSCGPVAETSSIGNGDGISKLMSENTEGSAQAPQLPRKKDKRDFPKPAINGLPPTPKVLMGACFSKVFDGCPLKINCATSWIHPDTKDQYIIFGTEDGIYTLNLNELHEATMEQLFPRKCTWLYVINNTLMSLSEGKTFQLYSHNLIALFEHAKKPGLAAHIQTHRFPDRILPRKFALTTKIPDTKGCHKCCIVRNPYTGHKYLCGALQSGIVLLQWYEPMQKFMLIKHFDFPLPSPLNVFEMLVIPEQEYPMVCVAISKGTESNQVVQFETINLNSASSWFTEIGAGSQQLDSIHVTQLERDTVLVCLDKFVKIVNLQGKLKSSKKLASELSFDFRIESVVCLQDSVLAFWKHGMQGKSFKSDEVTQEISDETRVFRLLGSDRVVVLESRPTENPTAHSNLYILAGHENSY
Sequence of Mitogen-activated protein kinase kinase kinase 14 (Homo sapiens) (Q99558 whole entry, looked up): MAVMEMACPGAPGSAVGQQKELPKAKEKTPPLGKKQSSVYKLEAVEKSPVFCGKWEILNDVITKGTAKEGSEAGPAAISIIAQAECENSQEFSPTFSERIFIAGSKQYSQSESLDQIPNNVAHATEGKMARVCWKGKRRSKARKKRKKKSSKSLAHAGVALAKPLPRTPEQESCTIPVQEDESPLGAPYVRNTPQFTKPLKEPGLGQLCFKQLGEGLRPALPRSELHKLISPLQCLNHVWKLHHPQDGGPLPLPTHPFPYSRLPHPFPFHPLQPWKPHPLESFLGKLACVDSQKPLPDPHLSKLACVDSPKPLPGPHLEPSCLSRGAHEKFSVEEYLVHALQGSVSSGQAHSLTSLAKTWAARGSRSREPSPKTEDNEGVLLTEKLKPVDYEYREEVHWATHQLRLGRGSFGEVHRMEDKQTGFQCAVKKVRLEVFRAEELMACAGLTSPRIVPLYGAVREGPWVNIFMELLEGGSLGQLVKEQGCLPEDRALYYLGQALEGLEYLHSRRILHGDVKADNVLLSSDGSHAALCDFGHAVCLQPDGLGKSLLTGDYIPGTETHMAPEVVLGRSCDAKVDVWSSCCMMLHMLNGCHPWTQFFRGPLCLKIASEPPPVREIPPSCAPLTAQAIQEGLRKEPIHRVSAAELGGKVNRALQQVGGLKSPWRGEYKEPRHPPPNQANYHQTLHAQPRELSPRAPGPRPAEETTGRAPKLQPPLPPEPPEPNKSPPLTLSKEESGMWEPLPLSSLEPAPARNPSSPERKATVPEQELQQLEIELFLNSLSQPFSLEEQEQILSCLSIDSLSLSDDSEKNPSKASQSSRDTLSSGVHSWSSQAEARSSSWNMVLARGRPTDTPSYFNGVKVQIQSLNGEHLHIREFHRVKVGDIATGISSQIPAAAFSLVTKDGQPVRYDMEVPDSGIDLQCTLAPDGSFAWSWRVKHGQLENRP
Sequence of Serine/threonine-protein kinase PAK 3 (O75914 whole entry): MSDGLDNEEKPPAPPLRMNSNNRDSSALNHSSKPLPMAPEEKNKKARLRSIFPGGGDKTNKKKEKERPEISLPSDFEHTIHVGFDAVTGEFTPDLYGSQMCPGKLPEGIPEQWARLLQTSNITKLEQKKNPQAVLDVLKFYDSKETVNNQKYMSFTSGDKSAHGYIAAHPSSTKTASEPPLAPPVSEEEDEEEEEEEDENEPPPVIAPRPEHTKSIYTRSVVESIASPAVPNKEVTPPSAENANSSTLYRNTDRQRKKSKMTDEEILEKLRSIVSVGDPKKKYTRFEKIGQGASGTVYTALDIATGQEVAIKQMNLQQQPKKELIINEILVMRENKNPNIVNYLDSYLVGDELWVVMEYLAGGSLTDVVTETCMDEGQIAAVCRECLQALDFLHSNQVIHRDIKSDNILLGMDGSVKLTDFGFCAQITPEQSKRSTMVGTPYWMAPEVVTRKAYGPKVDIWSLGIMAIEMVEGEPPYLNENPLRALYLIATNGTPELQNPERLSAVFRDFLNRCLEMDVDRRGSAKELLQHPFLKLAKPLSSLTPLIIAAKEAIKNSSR

Cc1nc2ccc(C#CC(C)(O)CO)cc2n1-c1ncnc(N)n1 (racemic)
Ki [1]: > 4500 nM | Ki [2]: > 2900 nM

Cc1nc2ccc(C#CC3(O)CCCCC3)cc2n1-c1ncnc(N)n1
Ki [2]: 68 nM | inhibition [3]: 56% | inhibition [4]: 91% | inhibition [5]: 6% | inhibition [6]: 4% | inhibition [7]: -2% | inhibition [8]: 44%

Cc1nc2ccc(C#CC(C)(O)c3ncccn3)cc2n1-c1ncnc(N)n1 (racemic)
Ki [1]: > 4500 nM | Ki [2]: > 2900 nM

Cc1nc2ccc(C#CC(C)(C)CO)cc2n1-c1ncnc(N)n1
Ki [1]: > 4500 nM | Ki [2]: > 2900 nM

Cc1nc(Nc2n[nH]c3c2CN(C(=O)N[C@H](CN(C)C)c2ccccc2)C3(C)C)c2sccc2n1 [PF-03758309]
IC50 [9]: 0.79 nM

Cc1nc2ccc(C#CC3(O)CCCOC3)cc2n1-c1ncnc(N)n1 (racemic)
Ki [1]: > 4500 nM | Ki [2]: > 2900 nM

COCCNc1nc2ccc(C#CC3(O)CCCCC3)cc2n1-c1ccnc(N)n1
fraction unbound [10]: 0.04 | solubility kinetic [11]: 30 µM (≈ 12.2 µg/mL) | solubility thermodynamic [12]: 6.3 µM (≈ 2.56 µg/mL) | IC50 [13]: 7.5 nM | IC50 [14]: 126 nM | IC50 [15]: 36 nM | IC50 [16]: 970 nM | IC50 [17]: > 10000 nM | Papp A→B [18]: 22.2 ×10⁻⁶ cm/s | logD [19]: 3.6 | IC50 (Ephrin type-B receptor 1): > 10000 nM | Activity (MCF-10A [20]): Active | Activity (MDA-MB-436 [21]): Active | Activity [22]: 50% | Activity [23]: 50% | Activity [24]: 50% | Activity (MCF-10A [25]): Active | Activity (MDA-MB-436 [26]): Dose-dependent effect | Activity [27]: 50% | Activity (MDA-MB-436 [28]): inactive | Activity [29]: 50% | Activity [30]: 50% | inhibition [31]: > 60% | inhibition [32]: > 60% | inhibition [3]: 46% | inhibition [4]: 100% | inhibition [5]: 5% | inhibition [6]: -4% | inhibition [7]: -1% | inhibition [8]: 14% | inhibition [33]: > 60%

Cc1nc2ccc(C#CC(C)(O)CC3CC3)cc2n1-c1ncnc(N)n1 (racemic)
Ki [1]: > 4500 nM | Ki [2]: 670 nM
